Reference: ChEMBL document CHEMBL1806477, “Discovery of novel imidazo[1,2-a]pyridines as inhibitors of the insulin-like growth factor-1 receptor tyrosine kinase” (Bioorg Med Chem Lett, 2011)
Each block holds one molecule with its values, some of them ahead of it.

Key:
[1] = molecular target: Cyclin-dependent kinase 2 (Homo sapiens, UniProt P24941); assay: Inhibition of CDK2
[2] = molecular target: T1, Insulin-like growth factor 1 receptor (Homo sapiens, UniProt P08069); assay: Inhibition of IGF1-induced autophosphorylation of human recombinant IGF1R expressed in mouse fibroblasts by high throughput assay
T1 sequence (P08069 31-736 limits assumed): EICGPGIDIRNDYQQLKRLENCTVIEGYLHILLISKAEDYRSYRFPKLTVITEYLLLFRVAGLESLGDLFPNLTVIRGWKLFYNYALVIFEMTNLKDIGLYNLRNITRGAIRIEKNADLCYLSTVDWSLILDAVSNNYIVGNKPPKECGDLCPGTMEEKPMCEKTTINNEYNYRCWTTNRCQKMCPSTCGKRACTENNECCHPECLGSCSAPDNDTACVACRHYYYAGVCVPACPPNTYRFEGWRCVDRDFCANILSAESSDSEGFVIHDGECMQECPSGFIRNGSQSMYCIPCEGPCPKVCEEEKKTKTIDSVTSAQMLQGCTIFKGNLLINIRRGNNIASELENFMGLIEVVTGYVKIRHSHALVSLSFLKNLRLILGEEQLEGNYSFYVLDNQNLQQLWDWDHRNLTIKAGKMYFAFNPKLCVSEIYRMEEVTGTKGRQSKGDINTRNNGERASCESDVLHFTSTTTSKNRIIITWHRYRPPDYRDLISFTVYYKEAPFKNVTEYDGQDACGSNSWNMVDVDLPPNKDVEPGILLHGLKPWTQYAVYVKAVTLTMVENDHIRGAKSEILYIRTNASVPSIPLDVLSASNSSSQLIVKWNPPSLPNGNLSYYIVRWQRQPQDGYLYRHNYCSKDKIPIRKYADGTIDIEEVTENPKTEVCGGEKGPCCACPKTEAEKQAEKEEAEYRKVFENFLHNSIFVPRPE
T1 sequence (P08069 741-1367 limits assumed): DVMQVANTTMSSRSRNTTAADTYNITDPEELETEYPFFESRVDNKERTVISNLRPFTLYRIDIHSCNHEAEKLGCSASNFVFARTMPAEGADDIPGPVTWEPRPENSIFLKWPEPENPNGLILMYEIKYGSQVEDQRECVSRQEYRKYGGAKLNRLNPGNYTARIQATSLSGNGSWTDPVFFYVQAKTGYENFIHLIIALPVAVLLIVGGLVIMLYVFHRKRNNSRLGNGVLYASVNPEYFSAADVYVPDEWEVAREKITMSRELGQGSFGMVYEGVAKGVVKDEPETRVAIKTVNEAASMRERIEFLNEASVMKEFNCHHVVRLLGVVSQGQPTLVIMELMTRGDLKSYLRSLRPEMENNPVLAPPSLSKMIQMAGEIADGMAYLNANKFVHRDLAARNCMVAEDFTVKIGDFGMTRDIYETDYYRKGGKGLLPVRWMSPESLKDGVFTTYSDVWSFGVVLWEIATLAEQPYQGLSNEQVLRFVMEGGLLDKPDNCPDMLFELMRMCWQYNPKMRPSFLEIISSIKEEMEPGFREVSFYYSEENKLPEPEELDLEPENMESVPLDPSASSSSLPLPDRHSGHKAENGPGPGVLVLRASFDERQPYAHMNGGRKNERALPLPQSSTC

[3] = molecular target: T1, Insulin-like growth factor 1 receptor; assay: Inhibition of IGF1R
[4] = molecular target: T2, Insulin receptor (Homo sapiens, UniProt P06213); assay: Inhibition of insulin receptor
T2 sequence (P06213 28-758 limits assumed): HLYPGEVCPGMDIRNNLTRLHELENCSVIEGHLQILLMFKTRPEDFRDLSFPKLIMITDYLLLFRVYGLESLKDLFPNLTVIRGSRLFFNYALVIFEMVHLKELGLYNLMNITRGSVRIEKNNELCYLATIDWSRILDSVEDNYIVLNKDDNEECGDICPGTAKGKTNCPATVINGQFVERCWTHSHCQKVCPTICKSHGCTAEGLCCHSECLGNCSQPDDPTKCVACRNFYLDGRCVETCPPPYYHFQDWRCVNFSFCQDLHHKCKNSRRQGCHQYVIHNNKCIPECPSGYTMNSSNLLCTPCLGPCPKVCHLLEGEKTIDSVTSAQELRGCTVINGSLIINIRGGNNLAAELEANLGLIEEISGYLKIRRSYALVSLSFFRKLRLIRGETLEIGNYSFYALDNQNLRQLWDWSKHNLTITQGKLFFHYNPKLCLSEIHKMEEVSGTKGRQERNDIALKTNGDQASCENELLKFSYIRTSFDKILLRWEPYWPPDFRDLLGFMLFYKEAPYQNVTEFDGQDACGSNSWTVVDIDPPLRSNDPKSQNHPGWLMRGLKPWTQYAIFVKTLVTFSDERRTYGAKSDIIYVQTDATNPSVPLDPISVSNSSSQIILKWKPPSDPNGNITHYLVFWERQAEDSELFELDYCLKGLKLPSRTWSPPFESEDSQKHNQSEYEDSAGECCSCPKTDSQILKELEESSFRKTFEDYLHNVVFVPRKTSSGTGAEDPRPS
T2 sequence (P06213 763-1382 limits assumed): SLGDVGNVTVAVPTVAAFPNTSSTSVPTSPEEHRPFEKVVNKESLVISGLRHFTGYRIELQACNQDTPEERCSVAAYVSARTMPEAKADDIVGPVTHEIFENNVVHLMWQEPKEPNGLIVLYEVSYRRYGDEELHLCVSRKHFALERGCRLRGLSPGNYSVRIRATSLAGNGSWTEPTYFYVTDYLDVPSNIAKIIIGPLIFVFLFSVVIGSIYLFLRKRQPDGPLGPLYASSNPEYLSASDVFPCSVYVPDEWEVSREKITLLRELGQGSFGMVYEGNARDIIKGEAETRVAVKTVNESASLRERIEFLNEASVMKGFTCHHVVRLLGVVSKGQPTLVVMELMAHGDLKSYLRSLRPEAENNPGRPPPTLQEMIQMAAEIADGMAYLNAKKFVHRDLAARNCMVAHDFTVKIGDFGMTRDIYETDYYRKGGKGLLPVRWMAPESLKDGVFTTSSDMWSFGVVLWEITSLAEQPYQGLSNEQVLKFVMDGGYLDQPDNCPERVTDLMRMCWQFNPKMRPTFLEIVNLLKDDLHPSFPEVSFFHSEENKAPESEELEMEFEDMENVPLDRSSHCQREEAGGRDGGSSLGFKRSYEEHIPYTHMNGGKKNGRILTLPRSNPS

[5] = molecular target: T2, Insulin receptor; assay: Inhibition of insulin-induced autophosphorylation of human insulin receptor expressed in CHO cells; assay type: cell-based
Method in brief: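 CHO cells transfected with the human insulin receptor gene, stimulated with insulin; the read-out is inhibition of receptor auto-phosphorylation.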

[6] = molecular target: Mitogen-activated protein kinase 8 (Homo sapiens) (UniProt P45983); assay: Inhibition of JNK1 at 1 uM
Mitogen-activated protein kinase 8 (Homo sapiens), sequence (P45983 whole entry): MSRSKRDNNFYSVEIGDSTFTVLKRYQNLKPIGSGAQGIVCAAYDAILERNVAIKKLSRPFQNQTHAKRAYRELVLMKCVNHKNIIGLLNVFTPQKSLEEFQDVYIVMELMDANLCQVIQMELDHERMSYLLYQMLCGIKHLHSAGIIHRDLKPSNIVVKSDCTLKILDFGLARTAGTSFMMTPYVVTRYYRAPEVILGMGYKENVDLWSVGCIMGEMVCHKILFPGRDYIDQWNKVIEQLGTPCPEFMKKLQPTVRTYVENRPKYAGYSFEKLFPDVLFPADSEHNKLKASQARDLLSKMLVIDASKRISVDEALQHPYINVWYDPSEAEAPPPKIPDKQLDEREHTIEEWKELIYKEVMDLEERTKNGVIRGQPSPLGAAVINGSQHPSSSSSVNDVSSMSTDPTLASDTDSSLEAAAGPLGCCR

[7] = molecular target: Mitogen-activated protein kinase 9 (Homo sapiens) (UniProt P45984); assay: Inhibition of JNK2 at 1 uM
Mitogen-activated protein kinase 9 (Homo sapiens), sequence (P45984 whole entry, looked up): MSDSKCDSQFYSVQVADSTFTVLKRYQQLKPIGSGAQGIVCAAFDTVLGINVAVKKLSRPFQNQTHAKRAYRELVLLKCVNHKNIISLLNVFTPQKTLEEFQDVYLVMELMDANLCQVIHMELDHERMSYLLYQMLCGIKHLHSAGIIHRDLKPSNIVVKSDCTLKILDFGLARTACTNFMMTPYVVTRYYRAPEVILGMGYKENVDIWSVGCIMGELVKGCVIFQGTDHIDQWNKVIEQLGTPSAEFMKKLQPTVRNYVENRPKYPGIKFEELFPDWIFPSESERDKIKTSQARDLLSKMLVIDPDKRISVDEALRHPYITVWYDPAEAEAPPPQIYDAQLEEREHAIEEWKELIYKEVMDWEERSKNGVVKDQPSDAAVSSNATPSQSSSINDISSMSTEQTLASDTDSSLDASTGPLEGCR

[8] = molecular target: T3, Mitogen-activated protein kinase 15 (Homo sapiens) (UniProt Q8TD08); assay: Inhibition of ERK8 at 1 uM
T3 sequence (whole entry): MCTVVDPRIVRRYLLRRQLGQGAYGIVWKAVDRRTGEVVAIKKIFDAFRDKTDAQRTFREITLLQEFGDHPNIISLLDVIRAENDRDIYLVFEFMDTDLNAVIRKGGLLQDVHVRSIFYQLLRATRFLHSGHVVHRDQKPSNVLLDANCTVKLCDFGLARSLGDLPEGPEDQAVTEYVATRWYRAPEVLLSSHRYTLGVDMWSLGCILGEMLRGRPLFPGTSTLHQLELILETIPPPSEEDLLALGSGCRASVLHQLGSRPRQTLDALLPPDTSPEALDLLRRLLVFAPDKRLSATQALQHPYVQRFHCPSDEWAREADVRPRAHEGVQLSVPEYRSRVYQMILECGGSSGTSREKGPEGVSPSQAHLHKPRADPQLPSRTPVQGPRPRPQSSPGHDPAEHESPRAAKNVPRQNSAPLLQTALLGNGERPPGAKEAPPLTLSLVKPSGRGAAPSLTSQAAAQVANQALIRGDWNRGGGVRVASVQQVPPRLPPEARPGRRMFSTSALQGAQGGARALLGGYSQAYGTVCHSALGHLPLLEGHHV

[9] = Plasma clearance in nude mouse at 4 umol/kg, iv and 10 umol/kg, po; assay type: ADME, organism-based
[10] = Volume of distribution at steady state in nude mouse at 4 umol/kg, iv and 10 umol/kg, po; assay type: ADME, organism-based; conditions: in vivo, read-out: Vdss
[11] = Terminal half life in nude mouse at 4 umol/kg, iv and 10 umol/kg, po; assay type: ADME, organism-based; conditions: in vivo, read-out: beta t1/2 (converted)
[12] = Oral bioavailability in nude mouse at 10 umol/kg; assay type: ADME, organism-based; conditions: in vivo
[13] = Plasma clearance in Han Wistar rat at 4 umol/kg, iv and 10 umol/kg, po; assay type: ADME, organism-based
Method in brief: (§1)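 Male Han Wistar rats, each given an intravenous dose and a separate oral dose; parameters derived from the plasma concentration profiles.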

[14] = Volume of distribution at steady state in Han Wistar rat at 4 umol/kg, iv and 10 umol/kg, po; assay type: ADME, organism-based; conditions: in vivo, read-out: Vdss; method in brief: as §1
[15] = Terminal half life in Han Wistar rat at 4 umol/kg, iv and 10 umol/kg, po; assay type: ADME, organism-based; conditions: in vivo, read-out: beta t1/2 (converted); method in brief: as §1
[16] = Oral bioavailability in Han Wistar rat at 10 umol/kg; assay type: ADME, organism-based; conditions: in vivo
[17] = Plasma clearance in Beagle dog at 0.8 umol/kg, iv and 10 umol/kg, po; assay type: ADME, organism-based, Canis lupus familiaris
Method in brief: (§2)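 Values are means from two beagle dogs, one male and one female, each given an intravenous dose and an oral dose.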

[18] = Volume of distribution at steady state in Beagle dog at 0.8 umol/kg, iv and 10 umol/kg, po; assay type: ADME, organism-based, Canis lupus familiaris; conditions: in vivo, read-out: Vdss; method in brief: as §2
[19] = Terminal half life in Beagle dog at 0.8 umol/kg, iv and 10 umol/kg, po; assay type: ADME, organism-based, Canis lupus familiaris; conditions: in vivo, read-out: beta t1/2 (converted); method in brief: as §2
[20] = Oral bioavailability in Beagle dog at 10 umol/kg; assay type: ADME, organism-based, Canis lupus familiaris; conditions: in vivo; method in brief: as §2
[21] = Intrinsic clearance in mouse hepatocytes assessed per 10^6 cells; assay type: ADME, cell-based, Liver, Hepatocyte
[22] = Intrinsic clearance in rat hepatocytes assessed per 10^6 cells; assay type: ADME, cell-based, Liver, Hepatocyte
[23] = Intrinsic clearance in dog hepatocytes assessed per 10^6 cells; assay type: ADME, cell-based, Canis lupus familiaris, Liver, Hepatocyte
[24] = Intrinsic clearance in human hepatocytes assessed per 10^6 cells; assay type: ADME, cell-based, Liver, Hepatocyte

SMILES: COc1cc(N2CCN(C(C)=O)CC2)ccc1Nc1ncc(C)c(-c2cnc3ccccn23)n1
IC50 [1]: 10000 nM
IC50 [2]: 92 nM

SMILES: CC(=O)N1CCN(c2ccc(Nc3nccc(-c4cnc5ccccn45)n3)cc2)CC1
IC50 [3]: 270 nM
IC50 [1]: 78 nM

SMILES: NS(=O)(=O)c1ccc(Nc2nccc(-c3cnc4ccccn34)n2)cc1
IC50 [3]: 1260 nM
IC50 [1]: 1 nM

SMILES: COc1cc(N2CCN(C(C)=O)CC2)ccc1Nc1ncc(Br)c(-c2cnc3ccccn23)n1
IC50 [3]: 3 nM
IC50 [1]: 1100 nM
IC50 [2]: 9 nM

SMILES: COc1cc(N2CCN(C(C)=O)CC2)ccc1Nc1ncc(C#N)c(-c2cnc3ccccn23)n1
IC50 [1]: 27000 nM
IC50 [2]: 170 nM

SMILES: COc1cc(N2CCN(C(C)=O)CC2)ccc1Nc1nccc(-c2cnc3ccccn23)n1
IC50 [3]: 450 nM
IC50 [1]: > 100000 nM
IC50 [2]: 1340 nM

SMILES: COc1cc(N2CCN(C(C)=O)CC2)ccc1Nc1ncc(OC)c(-c2cnc3ccccn23)n1
IC50 [1]: 53000 nM
IC50 [2]: 190 nM

Continued, in another order:

IC50 [1]: 16000 nM
SMILES: COc1cc(N2CCN(C(C)=O)CC2)ccc1Nc1ncc(C(F)(F)F)c(-c2cnc3ccccn23)n1

IC50 [1]: 1100 nM
IC50 [4]: 9 nM
IC50 [5]: 12 nM
inhibition [6]: > 80%
inhibition [7]: > 80%
clearance [9]: 15 mL/min/kg
Vd [10]: 0.8 L/kg
half-life [11]: 0.9 h
bioavailability [12]: 36%
clearance [13]: 6.5 mL/min/kg
Vd [14]: 0.7 L/kg
half-life [15]: 4.6 h
bioavailability [16]: 49%
clearance [17]: 4.7 mL/min/kg
Vd [18]: 1.9 L/kg
half-life [19]: 5.5 h
bioavailability [20]: 30%
hepatocyte CLint [21]: 32 µL/min/1e6 cells
hepatocyte CLint [22]: 15 µL/min/1e6 cells
hepatocyte CLint [23]: 6.7 µL/min/1e6 cells
hepatocyte CLint [24]: 6.9 µL/min/1e6 cells
SMILES: COc1cc(N2CCN(C(C)=O)CC2)ccc1Nc1ncc(Cl)c(-c2cnc3ccccn23)n1
inhibition [8]: > 80%

IC50 [3]: 89 nM
IC50 [1]: 2700 nM
IC50 [2]: 130 nM
SMILES: COc1cc(N2CCN(C(C)=O)CC2)ccc1Nc1ncc(F)c(-c2cnc3ccccn23)n1
